Legend:
[1] = target: Beta-2 adrenergic receptor (Homo sapiens, UniProt P07550); test: Agonist activity at human beta2 receptor expressed in CHO cells assessed as cAMP accumulation; assay type: functional, cell-based
[2] = target: Beta-1 adrenergic receptor (Homo sapiens, UniProt P08588); test: Agonist activity at human beta1 receptor expressed in CHO cells assessed as cAMP accumulation; assay type: functional, cell-based
[3] = target: Beta-3 adrenergic receptor (Homo sapiens, UniProt P13945); test: Agonist activity at human beta3 receptor expressed in CHO cells assessed as cAMP accumulation; assay type: functional, cell-based
Liver microsomes = test: Metabolic stability in human liver microsomes assessed as compound turn over ratio relative to verapamil; assay type: ADME, Microsome
[4] = Oral bioavailability in dog; assay type: ADME, organism-based, Canis lupus familiaris; conditions: in vivo
Procedure, shortened: (§1)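 Pharmacokinetics were run in male Han Wistar rat and Beagle dog, dosed intravenously and orally. Plasma clearance, steady-state volume of distribution, half-life and oral bioavailability were derived from the plasma profiles. Rat plasma samples were deconjugated before analysis.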

Cavia porcellus [5] = test: Bronchodilatory activity against histamine-induced bronchospasm in guinea pig assessed as time taken for 50% recovery of bronchospasm at EC90 administered via nebulizer; assay type: functional
Procedure, shortened: (§2)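 In vivo guinea pig model with histamine-induced bronchospasm, measured in a plethysmograph chamber. Compound was given as a nebulised solution in dimethyl acetamide-saline vehicle. Potency is expressed as the EC90 nebuliser concentration.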

[6] = Lipophilicity, log D of the compound at pH 6.4; assay type: physicochemical; conditions: buffer
[7] = AUC in Han Wistar rat at 2 mg/kg, po; assay type: ADME, organism-based; design: dose 2 mg/kg, route oral; conditions: plasma
Procedure, shortened: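 Oral absorption in rat was measured as AUC using a deconjugated HPV model.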

Rattus norvegicus = test: Liver blood flow in Han Wistar rat at 0.25 mg/kg, iv; assay type: ADME, organism-based; design: dose 0.25 mg/kg, route intravenous; conditions: in vivo
Cavia porcellus [8] = organism: Cavia porcellus; test: Bronchodilatory activity against histamine-induced bronchospasm in the guinea pig; assay type: functional; procedure, shortened: as §2
Cavia porcellus [9] = test: Bronchodilatory activity against histamine-induced bronchospasm in guinea pig assessed as time taken for 50% recovery of bronchospasm at 10 times EC90 administered via nebulizer; assay type: functional; procedure, shortened: as §2
[10] = target: Beta-2 adrenergic receptor (Cavia porcellus, UniProt Q8K4Z4); test: Agonist activity at beta2 adrenergic receptor in guinea pig tracheal strip assessed as inhibition of electrically-induced bronchocontractile response; assay type: functional, tissue-based, Trachea
Cavia porcellus [11] = organism: Cavia porcellus; test: Bronchodilatory activity against electrically-stimulated contraction in guinea pig trachea assessed as onset time for bronchorelaxation activity; assay type: functional
Procedure, shortened: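 Isolated guinea pig trachea strips were superfused and contracted electrically. Agonist was perfused until maximal relaxation was reached. Onset was taken as the time for an EC50 concentration to reach 50% of maximal relaxant effect. Minimum n = 2.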

[12] = Plasma clearance in Han Wistar rat at 0.25 mg/kg, iv; assay type: ADME, organism-based; design: dose 0.25 mg/kg, route intravenous; procedure, shortened: as §1
[13] = Volume of distribution at steady state in Han Wistar rat at 0.25 mg/kg, iv; assay type: ADME, organism-based; design: dose 0.25 mg/kg, route intravenous; conditions: in vivo, read-out: Vdss; procedure, shortened: as §1
[14] = Half life in Han Wistar rat at 0.25 mg/kg, iv; assay type: ADME, organism-based; design: dose 0.25 mg/kg, route intravenous; conditions: in vivo; procedure, shortened: as §1
[15] = Oral bioavailability in Han Wistar rat at 2 mg/kg; assay type: ADME, organism-based; conditions: in vivo; procedure, shortened: as §1
[16] = Half life in Beagle dog at 0.05 mg/kg, iv; conditions: in vivo
[17] = Oral bioavailability in Beagle dog at 0.25 mg/kg; conditions: in vivo
Canis familiaris = test: Liver blood flow in Beagle dog at 0.05 mg/kg, iv; conditions: in vivo
[18] = Plasma clearance in Beagle dog at 0.05 mg/kg, iv
[19] = Volume of distribution at steady state in Beagle dog at 0.05 mg/kg, iv; conditions: in vivo, read-out: Vdss

Beta-2 adrenergic receptor (Homo sapiens, UniProt P07550), sequence (P07550 whole entry): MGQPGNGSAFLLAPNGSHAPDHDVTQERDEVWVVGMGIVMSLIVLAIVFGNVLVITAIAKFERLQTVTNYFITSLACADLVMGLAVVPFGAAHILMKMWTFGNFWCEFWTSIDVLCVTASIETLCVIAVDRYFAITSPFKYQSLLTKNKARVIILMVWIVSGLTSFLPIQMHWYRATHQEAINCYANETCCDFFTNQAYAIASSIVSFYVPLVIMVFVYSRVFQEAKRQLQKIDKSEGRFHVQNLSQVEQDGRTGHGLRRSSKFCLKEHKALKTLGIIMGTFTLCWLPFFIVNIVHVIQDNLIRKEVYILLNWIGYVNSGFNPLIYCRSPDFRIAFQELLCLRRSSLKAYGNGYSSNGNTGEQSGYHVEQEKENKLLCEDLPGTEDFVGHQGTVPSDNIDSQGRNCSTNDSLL
Beta-3 adrenergic receptor, sequence (P13945 whole entry): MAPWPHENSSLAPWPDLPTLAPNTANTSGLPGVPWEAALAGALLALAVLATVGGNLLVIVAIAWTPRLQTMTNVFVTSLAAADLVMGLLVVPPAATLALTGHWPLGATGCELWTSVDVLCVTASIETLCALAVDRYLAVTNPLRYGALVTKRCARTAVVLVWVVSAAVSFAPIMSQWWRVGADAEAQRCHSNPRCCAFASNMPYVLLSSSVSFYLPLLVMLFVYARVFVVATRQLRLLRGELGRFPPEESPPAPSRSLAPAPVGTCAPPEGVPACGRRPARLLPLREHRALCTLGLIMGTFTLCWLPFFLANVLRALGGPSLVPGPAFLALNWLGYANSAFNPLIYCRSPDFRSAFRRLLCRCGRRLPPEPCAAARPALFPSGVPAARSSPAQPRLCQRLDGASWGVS
Beta-1 adrenergic receptor, sequence (P08588 whole entry): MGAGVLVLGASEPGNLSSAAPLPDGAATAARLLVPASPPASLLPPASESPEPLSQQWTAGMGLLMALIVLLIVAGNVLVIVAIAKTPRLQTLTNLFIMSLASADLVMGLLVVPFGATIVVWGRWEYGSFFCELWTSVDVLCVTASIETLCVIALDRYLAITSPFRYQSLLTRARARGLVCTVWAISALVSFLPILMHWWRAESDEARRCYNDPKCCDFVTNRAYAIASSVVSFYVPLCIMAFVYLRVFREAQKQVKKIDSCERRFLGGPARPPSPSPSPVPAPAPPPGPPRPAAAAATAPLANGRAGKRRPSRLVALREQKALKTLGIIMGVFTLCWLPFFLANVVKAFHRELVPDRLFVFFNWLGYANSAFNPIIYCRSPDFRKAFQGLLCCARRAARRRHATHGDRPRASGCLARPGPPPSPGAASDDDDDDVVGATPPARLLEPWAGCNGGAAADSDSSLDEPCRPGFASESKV
Beta-2 adrenergic receptor (Cavia porcellus, UniProt Q8K4Z4), sequence (Q8K4Z4 whole entry): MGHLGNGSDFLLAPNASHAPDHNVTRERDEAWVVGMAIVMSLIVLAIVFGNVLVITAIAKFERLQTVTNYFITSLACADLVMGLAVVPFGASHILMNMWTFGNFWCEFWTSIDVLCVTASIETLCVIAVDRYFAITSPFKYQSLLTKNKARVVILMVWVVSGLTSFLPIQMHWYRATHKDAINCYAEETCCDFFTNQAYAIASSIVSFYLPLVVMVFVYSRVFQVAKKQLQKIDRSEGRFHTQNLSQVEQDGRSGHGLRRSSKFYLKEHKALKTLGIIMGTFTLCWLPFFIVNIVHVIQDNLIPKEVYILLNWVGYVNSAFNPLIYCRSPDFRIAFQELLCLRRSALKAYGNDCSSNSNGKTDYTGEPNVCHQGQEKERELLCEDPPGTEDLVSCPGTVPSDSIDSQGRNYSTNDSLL

| EC50 [1] [nM] | EC50 [2] [nM] | EC50 [3] [nM] | fold change (FC) (Liver microsomes) | logD [6] | EC50 [10] [nM] | SMILES | Time (Cavia porcellus [11]) [min] | other results |
| --- | --- | --- | --- | --- | --- | --- | --- | --- |
| – | – | – | – | 1.06 | – | OCc1cc(C(O)CNCCCCCCOCCCCc2ccccc2)ccc1O (configuration not stated) [SALMETEROL] | – | bioavailability [4]: 66%; Time (Cavia porcellus [5]): 8 h |
| 0.316 | 10 | 12.6 | – | – | – | O=C(CNC(=O)Nc1cccc(CCCCOCCCCCCNC[C@H](O)c2ccc(O)c(CO)c2)c1)NC1CCCC1 | – | – |
| 1 | 50.1 | 25.1 | 1.34 | – | – | CC(=O)O.NC(=O)Nc1cc(CCCCOCCCCCCNC[C@H](O)c2ccc(O)c(CO)c2)cc(C(F)(F)F)c1 | – | – |
| 0.158 | 39.8 | 39.8 | 1.17 | 0.2 | 1.58 | CC(=O)O.Cc1cc(CCCCOCCCCCCNC[C@H](O)c2ccc(O)c(CO)c2)cc(NC(N)=O)c1 | 10 | AUC [7]: 80.2 ng·h/mL; QH (Rattus norvegicus): 100%; EC90 (Cavia porcellus [8]): 10000 nM; Time (Cavia porcellus [5]): 7 h; Time (Cavia porcellus [9]): 18 h; clearance [12]: 83 mL/min/kg; Vd [13]: 2 L/kg; half-life [14]: 54 min; bioavailability [15]: < 5%; half-life [16]: 60 min; bioavailability [17]: 6%; QH (Canis familiaris): < 67%; clearance [18]: 6 mL/min/kg; Vd [19]: 0.55 L/kg |
| 1 | 31.6 | 158 | 0.81 | 0.5 | 1.26 | CC(=O)O.CCNC(=O)Nc1cccc(CCCCOCCCCCCNC[C@H](O)c2ccc(O)c(CO)c2)c1 | 15 | – |
| 0.794 | 63.1 | 7.94 | 0.97 | -0.28 | 2.51 | CC(=O)O.NC(=O)Nc1cccc(CCCCOCCCCCCNC[C@H](O)c2ccc(O)c(CO)c2)c1 | 13.5 | – |

More lines, now with the values behind:

| SMILES | EC50 [1] [nM] | EC50 [2] [nM] | EC50 [3] [nM] | fold change (FC) (Liver microsomes) | logD [6] | EC50 [10] [nM] | Time (Cavia porcellus [11]) [min] | other results |
| --- | --- | --- | --- | --- | --- | --- | --- | --- |
| CC(=O)O.CCNC(=O)Nc1ccc(CCCCOCCCCCCNC[C@H](O)c2ccc(O)c(CO)c2)cc1 | 0.501 | 31.6 | 12.6 | 1.37 | – | – | – | – |
| CC(=O)O.CCNC(=O)NCc1cccc(CCCCOCCCCCCNC[C@H](O)c2ccc(O)c(CO)c2)c1 | 0.631 | 31.6 | 31.6 | 0.72 | – | – | – | – |
| CC(=O)O.O=C(Nc1cccc(CCCCOCCCCCCNC[C@H](O)c2ccc(O)c(CO)c2)c1)NC1CCCCC1 | 1 | 7.94 | 2.51 | 2.18 | – | – | – | – |
| CC(=O)O.NC(=O)NCc1cccc(CCCCOCCCCCCNC[C@H](O)c2ccc(O)c(CO)c2)c1 | 0.501 | 7.94 | 15.8 | 1.64 | – | – | – | – |
| NC(=O)CNC(=O)Nc1cccc(CCCCOCCCCCCNC[C@H](O)c2ccc(O)c(CO)c2)c1.O=CO | 0.251 | 31.6 | 100 | – | -0.78 | 0.251 | 9 | – |

Reference: ChEMBL document CHEMBL1833832, “The discovery of long-acting saligenin β₂ adrenergic receptor agonists incorporating a urea group” (Bioorg Med Chem, 2011)
